Reference: ChEMBL document CHEMBL3763111, “Identification of a diverse indole-2-carboxamides as a potent antileishmanial chemotypes” (Eur J Med Chem, 2016)

What was measured:
Syrian golden hamster = assay: Toxicity in golden hamster infected with amastigote stage of Leishmania donovani MHOM/IN/80/Dd8 assessed as abnormality in behaviour at 50 mg/kg/day, ip administered for 5 days; format: organism-based, Mesocricetus auratus; conditions: in vivo, 120 h
[1] = (§1) Selectivity index, ratio of CC50 for African green monkey Vero cells to IC50 for Leishmania donovani MHOM/IN/80/Dd8 amastigotes infected in mouse J774A.1 cells; format: functional
Procedure, shortened: (§2)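 Ratio of Vero-cell MTT CC50 to IC50 against intracellular amastigotes, both measured in this work.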

Leishmania donovani [2] = assay: Antileishmanial activity against Leishmania donovani MHOM/IN/80/Dd8 amastigotes infected in mouse J774A.1 cells incubated for 72 hrs by luminometric analysis; format: functional, organism-based; conditions: MHOM/IN/80/Dd8, J774.A1, 72 h
Procedure, shortened: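 Macrophages seeded at 4 x 10^4/mL in RPMI-1640 with 10% FCS for 24 h, then infected with stationary-phase promastigotes (4 x 10^5/mL) for 24 h. Free parasites washed off. Compounds added as 7-point two-fold dilutions from 40 µM; 72 h at 37°C. Read-out was Steady Glo luminescence. IC50 from four-parameter Hill fit; two independent assays in duplicate.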

[3] = Cytotoxicity against mouse J774A.1 cells after 72 hrs by MTT assay; format: cell-based, J774.A1
Procedure, shortened: (§3)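 Vero or J-774A.1 cells (1 x 10^5 cells/mL) exposed to 7 concentrations starting from 400 µM for 72 h. MTT (5 mg/mL stock) then added for 2 h at 37°C. Formazan dissolved in DMSO; absorbance read at 544 nm. CC50 estimated per Huber & Koella; mean ± SD of two independent assays in duplicate.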

Leishmania donovani [4] = assay: Antileishmanial activity against amastigote stage of Leishmania donovani MHOM/IN/80/Dd8 infected in golden hamster at 30 mg/kg, po administered for 5 days measured on day 7 of last dose by Geimsa staining method; format: functional; conditions: MHOM/IN/80/Dd8, po
Procedure, shortened: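 Golden hamsters (inbred, either sex, 40–45 g) were infected intracardially with 1x 10^7 L. donovani amastigotes. Spleen biopsy at day 15; animals with +1 infection (5–10 amastigotes/100 spleen cell nuclei) were used, 5–6 per group. Dosing started 2 days after biopsy and ran 5 consecutive days. Day-7 post-treatment splenic amastigotes were counted by Giemsa stain; percent inhibition was computed against initial and untreated-control counts.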

[5] = Cytotoxicity against African green monkey Vero cells after 72 hrs by MTT assay; format: cell-based; conditions: chlorocebus sabaeus; procedure, shortened: as §3
Leishmania donovani [6] = assay: Potency index, ratio of IC50 for miltefosine to IC50 for test compound against Leishmania donovani MHOM/IN/80/Dd8 amastigotes infected in mouse J774A.1 cells; format: functional
Vero = assay: as §1; format: functional; procedure, shortened: as §2
Leishmania donovani [7] = assay: Antileishmanial activity against amastigote stage of Leishmania donovani MHOM/IN/80/Dd8 infected in golden hamster at 40 mg/kg, ip administered for 5 days measured on day 7 of last dose by Geimsa staining method; format: functional, organism-based
Leishmania donovani [8] = assay: Antileishmanial activity against amastigote stage of Leishmania donovani MHOM/IN/80/Dd8 infected in golden hamster at 50 mg/kg/day, ip administered for 5 days measured on day 7 of last dose by Geimsa staining method; format: functional; conditions: MHOM/IN/80/Dd8, ip
Procedure, shortened: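 Inbred golden hamsters (40–45 g) infected intracardially with 1x10^7 amastigotes; only animals with +1 infection at 15-day spleen biopsy used. Five to six per group. Aqueous compound given ip at 50 mg/kg/day for 5 days, starting 2 days after biopsy. Splenic biopsy on day 7 after last dose, Giemsa-stained. Percent inhibition by formula relative to initial and untreated-control counts; pooled from at least two experiments.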

[9] = Volume of distribution at steady state in Sprague-Dawley rat at 5 mg/kg, iv after 0.083 to 48 hrs by RP-HPLC analysis; format: ADME, organism-based; conditions: in vivo, read-out: Vdss
Procedure, shortened: (§4)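 Male Sprague-Dawley rats (250 ± 25 g), conscious, given a single 5 mg/kg dose into the femoral vein. The dose was a 10 mg/ml solution in DMSO/ethanol/tween 80/propylene glycol (10:20:2:48) with normal saline. Blood taken 0.083–48 h; serum read by isocratic RP-HPLC (C18, ammonium acetate 0.01M:acetonitrile 35:65), LLOQ 25 ng/ml. n=3; noncompartmental analysis.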

[10] = Clearance in Sprague-Dawley rat at 5 mg/kg, iv after 0.083 to 48 hrs by RP-HPLC analysis; format: ADME, organism-based; conditions: in vivo; procedure, shortened: as §4
[11] = Mean residence time in Sprague-Dawley rat at 5 mg/kg, iv by RP-HPLC analysis; format: ADME, organism-based; conditions: in vivo; procedure, shortened: as §4
[12] = Oral availability in Sprague-Dawley rat at 50 mg/kg via gavage after 0.5 to 48 hrs by RP-HPLC analysis; format: ADME, organism-based; conditions: in vivo
Procedure, shortened: (§5)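 Single 50 mg/kg oral gavage dose to conscious male Sprague-Dawley rats (250 ± 25 g) after a 12–16 h overnight fast. Blood drawn at 0.5–48 h; serum separated and held at -80°C. Quantified by isocratic RP-HPLC (C18; 0.01M ammonium acetate/acetonitrile 35:65), LLOQ 25 ng/ml. Three rats; parameters derived noncompartmentally from mean serum concentrations.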

Leishmania donovani [13] = assay: Antileishmanial activity against promastigote stage of Leishmania donovani MHOM/IN/80/Dd8 assessed as apoptotic cells at IC50 after 12 hrs by annexin V-FITC/propidium iodide double staining-based flow cytometric analysis; format: functional
[14] = Tmax in Sprague-Dawley rat at 50 mg/kg administered as single dose via oral gavage by RP-HPLC analysis; format: ADME, organism-based; conditions: in vivo; procedure, shortened: as §5
Rattus norvegicus = assay: Volume of distribution at steady state in Sprague-Dawley rat at 50 mg/kg administered as single dose via oral gavage after 0.5 to 48 hrs by RP-HPLC analysis; format: ADME, organism-based; conditions: in vivo; procedure, shortened: as §5
[15] = AUC(last) in Sprague-Dawley rat at 5 mg/kg, iv after 0.083 to 48 hrs by RP-HPLC analysis; format: ADME, organism-based; design: dose 5 mg/kg, route intravenous, time 0 - last; conditions: in vivo; procedure, shortened: as §4
Leishmania donovani [16] = assay: Antileishmanial activity against promastigote stage of Leishmania donovani MHOM/IN/80/Dd8 assessed as apoptotic cells at IC50 after 72 hrs by annexin V-FITC/propidium iodide double staining-based flow cytometric analysis; format: functional
Leishmania donovani [17] = assay: Antileishmanial activity against promastigote stage of Leishmania donovani MHOM/IN/80/Dd8 assessed as apoptotic cells at IC50 after 48 hrs by annexin V-FITC/propidium iodide double staining-based flow cytometric analysis; format: functional
[18] = Tmax in Sprague-Dawley rat at 5 mg/kg, iv by RP-HPLC analysis; format: ADME, organism-based; conditions: in vivo; procedure, shortened: as §4
Leishmania donovani [19] = assay: Antileishmanial activity against promastigote stage of Leishmania donovani MHOM/IN/80/Dd8 assessed as apoptotic cells at IC50 after 24 hrs by annexin V-FITC/propidium iodide double staining-based flow cytometric analysis; format: functional
[20] = Cmax in Sprague-Dawley rat at 5 mg/kg, iv after 0.083 to 48 hrs by RP-HPLC analysis; format: ADME, organism-based; design: dose 5 mg/kg, route intravenous; conditions: in vivo; procedure, shortened: as §4
[21] = AUC(last) in Sprague-Dawley rat at 50 mg/kg administered as single dose via oral gavage after 0.5 to 48 hrs by RP-HPLC analysis; format: ADME, organism-based; design: dose 50 mg/kg, time 0 - last, route oral; conditions: in vivo; procedure, shortened: as §5
[22] = Cmax in Sprague-Dawley rat at 50 mg/kg administered as single dose via oral gavage after 0.5 to 48 hrs by RP-HPLC analysis; format: ADME, organism-based; design: dose 50 mg/kg, route oral; conditions: in vivo; procedure, shortened: as §5
[23] = Clearance in Sprague-Dawley rat at 50 mg/kg administered as single dose via oral gavage after 0.5 to 48 hrs by RP-HPLC analysis; format: ADME, organism-based; conditions: in vivo; procedure, shortened: as §5
[24] = Mean residence time in Sprague-Dawley rat at 50 mg/kg administered as single dose via oral gavage by RP-HPLC analysis; format: ADME, organism-based; conditions: in vivo; procedure, shortened: as §5

IC50 (Leishmania donovani [2]) [µM]	Compound	Ratio CC50/IC50 [1]	CC50 at 72 h [3] [µM]	CC50 at 72 h [5] [µM]	also measured
1.4	COc1ccc(C(C(=O)NC(C)(C)C)N(CC(=O)NCc2ccncc2)C(=O)c2cc3ccccc3[nH]2)cc1 (stereo not given)	78	47.9	109	–
2.1	CC(C)(C)NC(=O)C(c1ccc(Cl)cc1)N(CC(=O)NCCCN1CCOCC1)C(=O)c1cc2ccccc2[nH]1 (stereo not given)	101	198	212	Ratio IC50 (Leishmania donovani [6]): 4
8.8	CC(C)(C)NC(=O)C(c1ccc(Cl)cc1)N(CC(=O)NCc1ccccc1)C(=O)c1cc2ccccc2[nH]1 (stereo not given)	28	152	248	–
6.3	COc1cc(C(C(=O)NC(C)(C)C)N(CC(=O)NCc2ccc(Cl)c(Cl)c2)C(=O)c2cc3ccccc3[nH]2)cc(OC)c1OC (stereo not given)	11	61.4	72.9	–
10.9	CC(C)(C)NC(=O)C(c1ccc(Cl)cc1)N(CC(=O)NCc1ccc(Cl)cc1)C(=O)c1cc2ccccc2[nH]1 (stereo not given)	>36	143	> 400	–
–	Sodium stibo-gluconate	–	–	–	Ratio CC50/IC50 (Vero): > 7; inhibition (Leishmania donovani [7]): 86.9%
9.2	COc1ccc(CNC(=O)CN(C(=O)c2cc3ccccc3[nH]2)C(C(=O)NC(C)(C)C)c2cc(OC)c(OC)c(OC)c2)cc1 (stereo not given)	7	53.6	70.3	–
> 40	CC(C)(C)NC(=O)C(c1ccc(Cl)cc1)N(CC(=O)NCCO)C(=O)c1cc2ccccc2[nH]1 (stereo not given)	<5	239	226	–
0.6	COc1ccc(CNC(=O)CN(C(=O)c2cc3ccccc3[nH]2)C(C(=O)NC(C)(C)C)c2ccc(OC)cc2)cc1 (stereo not given)	>666	145	> 400	Activity (Syrian golden hamster): Non-toxic; inhibition in vivo at 50 mg/kg/day (Leishmania donovani [8]): 63.4%; Ratio IC50 (Leishmania donovani [6]): 14
7.5	COc1ccc(C(C(=O)NC(C)(C)C)N(CC(=O)NCc2ccc(Cl)cc2)C(=O)c2cc3ccccc3[nH]2)cc1 (stereo not given)	53	123	400	–
1.2	COc1ccc(CNC(=O)CN(C(=O)c2cc3ccccc3[nH]2)C(C(=O)NC(C)(C)C)c2ccc(Cl)cc2)cc1 (stereo not given)	121	140	146	Vd [9]: 4.4 L/kg; Activity (Syrian golden hamster): Non-toxic; clearance [10]: 10 mL/min/kg; MRT [11]: 7.4 h; bioavailability [12]: 34.9%; Activity (Leishmania donovani [13]): 49.1%; Tmax [14]: 1 h; Vdss (Rattus norvegicus): 12.8 L/kg; AUC(0-t) [15]: 7790 ng·h/mL; Activity (Leishmania donovani [16]): 79.07%; Activity (Leishmania donovani [17]): 73.3%; Tmax [18]: 4.98 min; inhibition in vivo at 50 mg/kg/day (Leishmania donovani [8]): 70%; Activity (Leishmania donovani [19]): 56.17%; Cmax [20]: 1390 ng/mL; AUC(0-t) [21]: 27200 ng·h/mL; Cmax [22]: 1590 ng/mL; CL/F [23]: 25 mL/min/kg; Ratio IC50 (Leishmania donovani [6]): 7; MRT [24]: 8.5 h
1.5	COc1ccc(CNC(=O)CN(C(=O)c2cc3ccccc3[nH]2)C(C(=O)NC(C)(C)C)c2ccc(Br)cc2)cc1 (stereo not given)	>266	135	> 400	–
7.5	CC(C)(C)NC(=O)C(c1ccc(Cl)cc1)N(CC(=O)NCc1ccc(Cl)c(Cl)c1)C(=O)c1cc2ccccc2[nH]1 (stereo not given)	7	19.2	52.2	–
3.1	COc1ccc(CNC(=O)CN(C(=O)c2cc3ccccc3[nH]2)C(C(=O)NC(C)(C)CC(C)(C)C)c2ccc(Cl)cc2)cc1 (stereo not given)	>129	51.2	> 400	–
14.5	COc1ccc(CNC(=O)CN(C(=O)c2ccc[nH]2)C(C(=O)NC(C)(C)C)c2cc(OC)c(OC)c(OC)c2)cc1 (stereo not given)	5	62.4	73	–
> 40	COc1cc(C(C(=O)NC(C)(C)C)N(CC(=O)NCc2ccccc2)C(=O)c2cc3ccccc3[nH]2)cc(OC)c1OC (stereo not given)	<4	66.8	176	–
6.4	CC(C)(C)NC(=O)C(c1ccc(Cl)cc1)N(CC(=O)NCc1ccncc1)C(=O)c1cc2ccccc2[nH]1 (stereo not given)	>62	129	> 400	–
1	CC(C)(C)NC(=O)C(c1ccc(Br)cc1)N(CC(=O)NCCCN1CCOCC1)C(=O)c1cc2ccccc2[nH]1 (stereo not given)	>400	147	> 400	Activity (Syrian golden hamster): Non-toxic; inhibition in vivo at 50 mg/kg/day (Leishmania donovani [8]): 63.5%
1.9	COc1cccc(CNC(=O)CN(C(=O)c2cc3ccccc3[nH]2)C(C(=O)NC(C)(C)C)c2ccc(Cl)cc2)c1 (stereo not given)	>210	42.5	> 400	–

Compound	IC50 (Leishmania donovani [2]) [µM]	Ratio CC50/IC50 [1]	CC50 at 72 h [3] [µM]	CC50 at 72 h [5] [µM]	also measured
CCCCCCCCCCCCCCCCOP(=O)([O-])OCC[N+](C)(C)C [MILTEFOSINE]	8.4	6	14.3	–	Activity (Syrian golden hamster): Non-toxic; inhibition in vivo at 30 mg/kg (Leishmania donovani [4]): 98.1%
